Measured values from paper PMC10674630 (Diabetes, Metabolic Syndrome and Obesity, 2023).
“Also recorded” adds a separate entry of the source.

Assays:
[1] = test system: S. aureus (ATCC 25923 and MRSA SA 452); assay: Checkerboard assay, both strains; assay type: cell-based; details: for Conversion of resistance to sensitivity by surfactin: addition of at least 64 μg/mL of surfactin, ATCC 25923 and MRSA; for Interaction with surfactin (in words): S. aureus (ATCC 25923 and MRSA)
[2] = test system: ATCC 25923; details: for Fold Change: MIC of antibiotic, alone vs with surfactin; for FICI: antibiotic + surfactin
[3] = test system: SA 452; details: for Fold Change: MIC of antibiotic, alone vs with surfactin; for FICI: antibiotic + surfactin
[4] = test system: S. aureus (ATCC 25923 and MRSA SA 452); assay: Mutant prevention / resistance selection, both strains; assay type: cell-based; details: combination of oxacillin and surfactin
In short: (§1)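 Strains were grown 24 h in MH broth, centrifuged at 4000×g for 10 min and resuspended to 1×1010 CFU/mL. […] MPC was the lowest concentration preventing colonies. MPC/MIC ratio defined the mutant selection window.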

[5] = test system: SA 452; assay: Mutant prevention concentration, SA 452; assay type: cell-based, S. aureus
[6] = test system: ATCC 25923; assay: Mutant prevention concentration, ATCC 25923; assay type: cell-based, S. aureus
In short: as §1

Row | Compound | Conversion of resistance to sensitivity by surfactin [1] | Interaction with surfactin (in words) [1] | Fold Change [2] | Interaction with surfactin (in words) [2] | Fold Change [3] | FICI [3] | Interaction with surfactin (in words) [3] | Mutant selection window (MSW), in words [4] | MIC/MPC ([5]; oxacillin alone, SA 452) | MIC ([5]; oxacillin alone, SA 452, unit not in table) | Decrease of MPC/MIC value ([5]; with surfactin vs oxacillin alone, MRSA) | FICI [2] | MIC/MPC (text: MPC/MIC ratio) ([6]; oxacillin alone) | MIC ([6]; oxacillin alone, unit not in table) | Decrease of MPC/MIC value ([6]; with 64 μg/mL of surfactin vs oxacillin alone)
1 | CC1(C)S[C@@H]2[C@H](NC(=O)[C@H](N)c3ccccc3)C(=O)N2[C@H]1C(=O)O [Ampicillin] | converted them to sensitivity | synergies; also recorded: synergistic effects | 8 | synergistic effects | 128 | 0.133 | significantly synergistic effects | – | – | – | – | – | – | – | –
2 | O=C(O)c1cn(C2CC2)c2cc(N3CCNCC3)c(F)cc2c1=O [Ciprofloxacin] | – | – | – | – | – | 2 | – | – | – | – | – | – | – | – | –
3 | CC[C@H]1OC(=O)[C@H](C)[C@@H](O[C@H]2C[C@@](C)(OC)[C@@H](O)[C@H](C)O2)[C@H](C)[C@@H](O[C@@H]2O[C@H](C)C[C@H](N(C)C)[C@H]2O)[C@](C)(O)C[C@@H](C)C(=O)[C@H](C)[C@@H](O)[C@]1(C)O [Erythromycin] | – | – | – | – | – | 2 | – | – | – | – | – | – | – | – | –
4 | CNC(C)C1CCC(N)C(OC2C(N)CC(N)C(OC3OCC(C)(O)C(NC)C3O)C2O)O1 (stereo not drawn) [Gentamicin] | – | – | – | – | – | 0.25 | significantly synergistic effects | – | – | – | – | – | – | – | –
5 | Cc1onc(-c2ccccc2)c1C(=O)N[C@@H]1C(=O)N2[C@@H]1SC(C)(C)[C@@H]2C(=O)O [Oxacillin] | converted them to sensitivity | synergies; also recorded: synergistic effects | 8 | synergistic effects | – | 0.156 | significantly synergistic effects | narrowed the MSW for oxacillin against MRSA | >32 | 8 | ≥ 2 fold | 0.25 | 32 | 0.5 | 8 fold
6 | CN(C)[C@@H]1C(O)=C(C(N)=O)C(=O)[C@@]2(O)C(O)=C3C(=O)c4c(O)cccc4[C@@](C)(O)[C@H]3C[C@@H]12 [Tetracycline] | converted them to sensitivity | synergies; also recorded: synergistic effects | 16 | synergistic effects | 128 | 0.133 | significantly synergistic effects | – | – | – | – | 0.188 | – | – | –
